This is an account of results in ChEMBL document CHEMBL1165873, “Synthesis and in vitro study of methylene-bis-tetrahydro[1,3]thiazolo[4,5-c]isoxazoles as potential nematicidal agents” (2010).

Experiment [1] concerns Candida albicans. As to the kind of experiment: Antifungal activity against Candida albicans ATCC 10231 after 48 hrs by broth dilution method. To be noted: ATCC 10231, 48 h. Format: functional. The method in brief: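 Yeast grown 48 h at 28 °C in YPD broth (1% yeast extract, 2% peptone, 2% dextrose), centrifuged and washed twice in sterile water. Compounds dissolved in DMSO, serial twofold dilutions 120–0.9 µM in potato dextrose broth. Wells inoculated with about 10^3 cells/mL and incubated ~48–72 h at 28 °C. MIC (µM) read against controls; NCCLS broth dilution.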
In general terms: Dilution methods test growth across graded concentrations, often in twofold steps.

For experiment [2], the system named is Aspergillus fumigatus. As to the kind of experiment: Antifungal activity against Aspergillus fumigatus HIC 6094 after 48 hrs by broth dilution method. In kind it is functional. To be noted: HIC 6094, 48 h. The method in brief: (§1)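 Fungi grown on potato dextrose agar for two weeks at 28 °C. Spores washed three times and resuspended in water at 10⁵ spores/mL initial inoculum. Compounds dissolved in DMSO, serial twofold dilutions 120–0.9 µM in potato dextrose broth. Wells inoculated with about 10^4 cells/mL and incubated ~48–72 h at 28 °C. MIC (µM) read against controls; NCCLS broth dilution.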

The test system of experiment [3] is Trichophyton rubrum. Nature of the experiment: Antifungal activity against Trichophyton rubrum IFO 9185 after 48 hrs by broth dilution method. Format: functional. To be noted: IFO 9185, 48 h. Put shortly: as §1
The subject of experiment [4] is Trichophyton mentagrophytes. Nature of the experiment: Antifungal activity against Trichophyton mentagrophytes IFO 40996 after 48 hrs by broth dilution method. Format: functional. To be noted: IFO 40996, 48 h. The method in brief:
as §1

For experiment [5], the system named is Ditylenchus myceliophagus. As to the kind of experiment: Nematicidal activity against Ditylenchus myceliophagus assessed as immobile nematodes after 2 days. Format: functional.
The test system of experiment [6] is Caenorhabditis elegans. Nature of the experiment: Nematicidal activity against Caenorhabditis elegans assessed as immobile nematodes after 2 days. Format: functional, organism-based. Put shortly: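 Worms raised on 8P plates with Na22 bacteria as food. Adults from five-day cultures suspended in water at about 100–250 nematodes/mL. 100 µL of suspension added to compound solutions at various concentrations in 24-well plates at 25 °C. Percentage of immobile worms scored after two days; LD50 derived.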

Converted amounts (≈) assume the structure as drawn. The source made the active and inactive calls. No cut-off for these calls is given here. Bounds are passed on as bounds.

In general, MIC refers to the lowest concentration that inhibits growth of the organism. A higher MIC goes with a less susceptible organism.

Regarding `COc1ccc(Cc2ccc(OC)c(C3SC4C(=NOC4c4ccc(F)cc4)N3c3ccccc3C)c2)cc1C1SC2C(=NOC2c2ccc(F)cc2)N1c1ccccc1C` (centres undefined), the MIC in experiment [1], in experiment [2], in experiment [3] and in experiment [4] was 3.75 µM (≈ 3.2 µg/mL) each time. The result in experiment [5] and in experiment [6] was Active.
Consider `COc1ccc(Cc2ccc(OC)c(C3SC4C(=NOC4c4ccc(F)cc4)N3c3ccc(O)cc3)c2)cc1C1SC2C(=NOC2c2ccc(F)cc2)N1c1ccc(O)cc1` (centres undefined), for which the MIC in experiment [1] was found to be 15 µM (≈ 12.9 µg/mL); in experiment [2], 15 µM (≈ 12.9 µg/mL); in experiment [3], 7.5 µM (≈ 6.43 µg/mL); in experiment [4] it was 7.5 µM (≈ 6.43 µg/mL). The result in experiment [5] and in experiment [6] was Active.
With `COc1ccc(Cc2ccc(OC)c(C3SC4C(=NOC4c4ccc(F)cc4)N3c3ccc(C)cc3)c2)cc1C1SC2C(=NOC2c2ccc(F)cc2)N1c1ccc(C)cc1` (centres undefined), the MIC in experiment [1] was 7.5 µM (≈ 6.4 µg/mL); in experiment [2], 30 µM (≈ 25.6 µg/mL); in experiment [3] it was over 120 µM; in experiment [4] it was 15 µM (≈ 12.8 µg/mL). The result in experiment [5] and in experiment [6] was Active.
As to `COc1ccc(Cc2ccc(OC)c(C3SC4C(=NOC4c4ccc(F)cc4)N3c3ccc(F)cc3)c2)cc1C1SC2C(=NOC2c2ccc(F)cc2)N1c1ccc(F)cc1` (centres undefined), the MIC in experiment [1], in experiment [2], in experiment [3] and in experiment [4] was 3.75 µM (≈ 3.23 µg/mL) in each case. Besides, the outcome in experiment [5] and in experiment [6] was Active.
Regarding `COc1ccccc1C1SC2C(=NOC2c2ccc(F)cc2)N1c1ccc(C)cc1` (centres undefined), the MIC in experiment [1] is 60 µM (≈ 25.2 µg/mL); in experiment [2], 120 µM (≈ 50.5 µg/mL); in experiment [3] it was over 120 µM; in experiment [4] it was 120 µM (≈ 50.5 µg/mL).
On to `COc1ccccc1C1SC2C(=NOC2c2ccc(F)cc2)N1c1ccccc1` (centres undefined), for which the MIC in experiment [1] is 120 µM (≈ 48.8 µg/mL); in experiment [2], over 120 µM; in experiment [3] it was over 120 µM; in experiment [4] it was over 120 µM.
For the molecule `COc1ccc(Cc2ccc(OC)c(C3SC4C(=NOC4c4ccc(F)cc4)N3c3ccc(Cl)cc3)c2)cc1C1SC2C(=NOC2c2ccc(F)cc2)N1c1ccc(Cl)cc1` (centres undefined), the MIC in experiment [1], in experiment [2], in experiment [3] and in experiment [4] was 3.75 µM (≈ 3.35 µg/mL) in each case. The outcome in experiment [5] and in experiment [6] was Active.
`COc1ccccc1C1SC2C(=NOC2c2ccc(F)cc2)N1c1ccc(O)cc1` (centres undefined): the MIC in experiment [1] is 60 µM (≈ 25.3 µg/mL); in experiment [2] it was 60 µM (≈ 25.3 µg/mL); in experiment [3], over 120 µM; in experiment [4], 60 µM (≈ 25.3 µg/mL).
Turning to `COc1ccc(Cc2ccc(OC)c(C3SC4C(=NOC4c4ccc(F)cc4)N3c3ccccc3)c2)cc1C1SC2C(=NOC2c2ccc(F)cc2)N1c1ccccc1` (centres undefined), the MIC in experiment [1] is 30 µM (≈ 24.7 µg/mL); in experiment [2], 60 µM (≈ 49.5 µg/mL); in experiment [3], 30 µM (≈ 24.7 µg/mL); in experiment [4], 60 µM (≈ 49.5 µg/mL). Further, the outcome in experiment [5] and in experiment [6] was Active.
As to `COc1ccccc1C1SC2C(=NOC2c2ccc(F)cc2)N1c1ccc(Cl)cc1` (centres undefined), the MIC in experiment [1], in experiment [2], in experiment [3] and in experiment [4] was 30 µM (≈ 13.2 µg/mL) in each case.
As to `COc1ccc(Cc2ccc(OC)c(C3SC4C(=NOC4c4ccc(F)cc4)N3c3ccc([N+](=O)[O-])cc3)c2)cc1C1SC2C(=NOC2c2ccc(F)cc2)N1c1ccc([N+](=O)[O-])cc1` (centres undefined), the MIC in experiment [1] turned out to be 15 µM (≈ 13.7 µg/mL); in experiment [2] it was 30 µM (≈ 27.4 µg/mL); in experiment [3], 30 µM (≈ 27.4 µg/mL); in experiment [4], 7.5 µM (≈ 6.86 µg/mL). The result in experiment [5] and in experiment [6] was Active.
As to `C[C@@H]1[C@H](O)[C@@H](C)/C=C/C=C/C=C/C=C/C=C/C=C/C=C/[C@H](O[C@@H]2O[C@H](C)[C@@H](O)[C@H](N)[C@@H]2O)C[C@@H]2O[C@](O)(C[C@@H](O)C[C@@H](O)[C@H](O)CC[C@@H](O)C[C@@H](O)CC(=O)O[C@H]1C)C[C@H](O)[C@H]2C(=O)O` [AMPHOTERICIN B], the MIC in experiment [1] amounted to 7.5 µM (≈ 6.93 µg/mL); in experiment [2], 3.75 µM (≈ 3.47 µg/mL); in experiment [3], 3.75 µM (≈ 3.47 µg/mL); in experiment [4], 3.75 µM (≈ 3.47 µg/mL).
For `COc1ccccc1C1SC2C(=NOC2c2ccc(F)cc2)N1c1ccccc1C` (centres undefined), the MIC in experiment [1] was 60 µM (≈ 25.2 µg/mL); in experiment [2], 30 µM (≈ 12.6 µg/mL); in experiment [3] it was 15 µM (≈ 6.31 µg/mL); in experiment [4] it was 30 µM (≈ 12.6 µg/mL).
In the case of `COc1ccccc1C1SC2C(=NOC2c2ccc(F)cc2)N1c1ccc([N+](=O)[O-])cc1` (centres undefined), the MIC in experiment [1] was determined as 30 µM (≈ 13.5 µg/mL); in experiment [2] it was 60 µM (≈ 27.1 µg/mL); in experiment [3], 120 µM (≈ 54.2 µg/mL); in experiment [4] it was 30 µM (≈ 13.5 µg/mL).
In the case of `COc1ccccc1C1SC2C(=NOC2c2ccc(F)cc2)N1c1ccc(F)cc1` (centres undefined), the MIC in experiment [1] amounted to 120 µM (≈ 50.9 µg/mL); in experiment [2], 60 µM (≈ 25.5 µg/mL); in experiment [3] it was 60 µM (≈ 25.5 µg/mL); in experiment [4] it was 60 µM (≈ 25.5 µg/mL).
